# In the library only some 4.6% were active in any assay of this set; here they are far more common.
# TAAR1 antagonist = antagonists of human TAAR1; Q96RJ0; CHO RD-HGA16 TAAR1, Fluo-8 calcium fluorescence, antagonist; inhibition, % at 3 µM; 360,000 tested, 1.5% active;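 active = inhibition above a per-plate cutoff, the mean inhibition of test compounds on that plate plus 3 SD, cut at about 49% in these data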;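 also: 0% = DMSO plus EC80 beta-PEA response and 100% = DMSO alone without agonist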
# Target sequence (Q96RJ0 whole entry, looked up): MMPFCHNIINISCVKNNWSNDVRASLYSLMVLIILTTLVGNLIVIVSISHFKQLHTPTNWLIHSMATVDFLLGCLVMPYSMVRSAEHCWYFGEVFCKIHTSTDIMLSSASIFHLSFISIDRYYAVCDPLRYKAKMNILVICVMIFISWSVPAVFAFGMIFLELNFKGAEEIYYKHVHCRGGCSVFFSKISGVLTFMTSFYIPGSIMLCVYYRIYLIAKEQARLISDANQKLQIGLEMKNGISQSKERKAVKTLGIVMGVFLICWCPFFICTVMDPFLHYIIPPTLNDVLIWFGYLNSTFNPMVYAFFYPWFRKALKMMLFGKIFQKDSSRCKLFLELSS
#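 Assay system: RD-HGA16 CHO cells with stable hTAAR1 and Gα16 / Reagent: EC80 β-phenethylamine stimulus / Doses: 3 µM, single point / Timing: dye loading 75 min at 37 °C, then 30 min room temperature / Measured by: Fluo-8 intracellular calcium dye fluorescence, real-time kinetic reads / Controls: vehicle wells and EC80 agonist wells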
# OX1R antag-1 = blocks the human orexin 1 receptor. O43613. OX1R-expressing cells, FRET antagonist read-out. inhibition, % at 6.6 µM. 330,000 tested, 1.8% active. AID 485270; in the data active = inhibition mostly above about 38%, no sharp cut-off; inactive = mostly below about 40%;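 also: 0% = agonist challenge alone and 100% = reference antagonist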
# OX1R antag-2 = antagonists of human orexin 1 receptor | O43613 | CHO/OX1R cells, Fluo-8 calcium fluorescence, orexin A | inhibition, % at 5 µM | 330,000 tested, 0.43% active | AID 434989;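 active = inhibition above its plate's threshold, mean inhibition of all tested compounds on the plate plus 3 SD, cut at about 37% in these data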;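 also: 0% = orexin A challenge wells and 100% = SB-334867-A antagonist wells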
# GPR7 antag = human neuropeptides B/W receptor 1 antagonism | P48145 | GPR7-expressing cells, fluorescence antagonist assay | inhibition, % at 4.4 µM | 290,000 tested, 1.1% active; in the data active = inhibition above about 16%, passing the limit was not always enough;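 also: cells stimulated with the agonist NPW; 0% = agonist with vehicle and 100% = vehicle without agonist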
# Target sequence (P48145 whole entry, looked up): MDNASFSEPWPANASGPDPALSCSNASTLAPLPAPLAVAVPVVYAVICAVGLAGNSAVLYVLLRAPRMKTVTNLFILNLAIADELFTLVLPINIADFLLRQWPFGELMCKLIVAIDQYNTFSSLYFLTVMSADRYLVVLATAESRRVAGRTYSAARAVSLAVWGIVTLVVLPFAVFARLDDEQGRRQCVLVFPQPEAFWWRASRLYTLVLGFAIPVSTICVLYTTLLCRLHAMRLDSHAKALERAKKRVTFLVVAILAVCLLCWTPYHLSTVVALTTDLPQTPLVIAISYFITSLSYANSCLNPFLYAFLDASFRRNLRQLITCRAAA
# CHO parental Ca = signal in parental CHO cells, OX1R antagonist counter-screen; parental CHO-K1, ATP-induced calcium, Fluo-8 fluorescence; 330,000 tested, 0.63% active; AID 463079; inhibition, % at 5.6 µM;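 active = inhibition above that plate's mean sample inhibition plus 3 SD, cut at about 26% in these data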;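 also: 0% = ATP-challenged DMSO wells and 100% = DMSO wells without ATP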
#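 Test system: untransfected parental CHO cell line. Compound: one dose, 5.6 µM nominal. Detection: intracellular calcium via Fluo-8 no-wash fluorescent dye. Measure: % inhibition. Benchmarks: ATP-challenged DMSO wells low, unchallenged DMSO wells high.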
# TAAR1 ag = agonists of human TAAR1. CHO RD-HGA16 TAAR1, Fluo-8 calcium fluorescence; vehicle wells 0%, saturating PEA agonist 100%. 360,000 tested, 0.99% active. AID 624467. Q96RJ0. activation, % at 3 µM;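 active = activation above the mean activation of all test compounds in the run plus 3 SD, cut at about 38% in these data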
#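 Test system: RD-HGA16 (CHO) cells co-expressing Gα16 and hTAAR1 / Benchmarks: DMSO vehicle as 0%, PEA at EC100 as 100% / Repeats: no replicates (n 1) / Measure: % activation from peak over basal fluorescence ratio, DMSO-to-PEA scaled / Timing: 17-24 h plating, Fluo-8 75 min 37 °C, 30 min RT / Technique: kinetic Fluo-8 calcium fluorescence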
# nonsel antag count = nonselective antagonism, TAAR1 counter-screen. 2,400 tested, 77% active. inhibition, % at 3 µM. AID 651780. shares compounds with TAAR1 antagonist. counterscreen cell line, calcium fluorescence, antagonist mode; in the data active = inhibition above about 22%;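 also: CHO-Ga16 host cells stimulated with ATP at an EC80 level; 0% = agonist EC80 plus vehicle and 100% = vehicle without agonist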
# TAAR1 ant conf = human TAAR1 antagonism, confirmed | inhibition, % at 3 µM | shares compounds with TAAR1 antagonist | 2,400 tested, 40% active | AID 651785 | TAAR1-expressing cells, fluorescence antagonist read-out; in the data active = inhibition above about 49%;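 also: CHO-Ga16 host cells challenged with agonist PEA near its EC80; 0% = agonist at EC80 plus vehicle and 100% = vehicle with no agonist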
# Ga16 nonsel ag = nonselective Ga16 agonism, counter-screen. shares compounds with TAAR1 antagonist. Ga16-expressing cells, calcium fluorescence, agonist counterscreen. activation, % at 3 µM. 2,400 tested, 18% active. AID 651953; in the data active = activation above about 12%;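 also: 0% = vehicle wells and 100% = saturating stimulus response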
# TAAR1 ag count = activates human TAAR1 in antagonist counter-screen; hTAAR1 cell line, fluorescence activation, agonist mode; activation, % at 3 µM; shares compounds with TAAR1 antagonist; 2,400 tested, 2% active; in the data active = activation above about 37%;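 also: CHO cells stably expressing TAAR1 with calcium dye readout; 0% = DMSO vehicle and 100% = full agonist response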
# Active calls of the source: *; nt = no result given.
SMILES,TAAR1 antagonist,OX1R antag-1,OX1R antag-2,GPR7 antag,CHO parental Ca,TAAR1 ag,nonsel antag count,TAAR1 ant conf,Ga16 nonsel ag,TAAR1 ag count
CCCCNc1c(-c2cccc(-c3cc(C(C)=O)cs3)c2)nc2ccc(C)cn12,68*,50,-13,nt,-15,15,36*,54*,7,5
O=C1C2C3CCC(C3NCc3ccccc3)C2C(=O)N1Cc1ccccc1 (centres undefined),55*,23,-18,1,-28,6,20,34,6,9
Cc1ccc2c(c1)C(=O)C(=O)N2Cc1ccc(Cl)cc1,55*,2,-7,nt,-5,9,21,28,4,-1
Cc1cc(C(=O)COC(=O)Cn2c(C(F)(F)F)nc3ccccc32)c(C)n1Cc1ccco1,51*,12,-27,4,-32,10,17,26,10,13
CCc1ccccc1NC(=O)c1cc(-c2cccc(O)c2)on1,8,14,-5,-16,-9,7,nt,nt,nt,nt
Cc1ccc(/C=C(/NC(=O)c2ccccc2)C(=O)NCCc2c[nH]c3ccccc23)o1,58*,41,4,8,-16,17,25*,42,8,8
Cc1cccc2c1-c1sc(C(=O)Nc3cccc([N+](=O)[O-])c3C)cc1CO2,37,27,-7,-17,7,1,nt,nt,nt,nt
COc1cccc(N2CCN(c3ccc4nnc(CCC(=O)Nc5ccccc5OC)n4n3)CC2)c1,44,2,-6,1,-22,8,nt,nt,nt,nt
COc1ccc2c(c1OC)C(=O)N1c3ccccc3C(=O)N(c3ccc(F)cc3)C21 (centres undefined),82*,35,-24,16,-17,19,28*,49*,8,11
COc1ccc(N2CCN(CC(=O)Nc3ccccc3C(=O)NC(C)c3ccccc3)CC2)cc1 (centres undefined),61*,nt,nt,nt,nt,16,15,39,7,16
COc1ccccc1NC(=O)c1ccccc1C(=O)Nc1ccccc1OC,22,22,-21,-11,-14,2,nt,nt,nt,nt
Cc1c(-c2ccccc2)nc2ccccc2c1C(=O)OCC(=O)Nc1ncc(C(F)(F)F)cc1Cl,53*,6,-18,-9,-25,5,14,28,5,10
CCn1c(N2CCN(S(=O)(=O)c3ccccc3C(F)(F)F)CC2)nc2ccccc21,42,17,-12,-14,-2,24,nt,nt,nt,nt
CCCc1nc2sc3ccccc3c(=O)c2c(=O)n1Cc1ccc(OC)cc1,-25,8,-26,-9,-15,2,nt,nt,nt,nt
COCc1cc(=O)n2[nH]c(C)nc2n1,10,2,5,-2,9,8,nt,nt,nt,nt
O=C(COc1ccc(Cl)cc1Br)N1CCN(S(=O)(=O)c2ccccc2)CC1,-5,nt,nt,-1,nt,1,nt,nt,nt,nt
Oc1ccc(/C=N/Nc2nc(-c3cccnc3)nc3ccccc23)c(O)c1,81*,6,-14,-15,-14,15,23*,44,8,10
COc1cc2cc(CN(Cc3nnnn3Cc3ccco3)C3CCCCC3)c(=O)[nH]c2cc1OC,4,47,0,4,-12,9,nt,nt,nt,nt
COc1cccc(-c2cnc(C(O)c3ccc(SC)cc3)[nH]2)c1 (centres undefined),-10,nt,nt,nt,nt,5,nt,nt,nt,nt
COc1ccc(-c2nc(NC(=O)c3ccc(OCC(=O)Nc4ccc(F)cc4)c(OC)c3)sc2C)cc1,65*,9,-14,-10,-17,7,30*,47,10,10
COc1ccc(-c2cc(C(=O)N3CCN(c4ccc(F)cc4)CC3)no2)cc1OC,4,12,-42,-2,-17,1,nt,nt,nt,nt
O=C(NCCCN1CCOCC1)c1cc(Cl)ccc1[N+](=O)[O-],-10,30,6,-4,-3,12,nt,nt,nt,nt
COc1ccc(S(=O)(=O)N2CCc3ccccc3C2)cc1,23,17,-31,0,-15,-1,nt,nt,nt,nt
COc1ccc(CNC(=O)COc2cc3c(c4oc(=O)cc(C)c24)CCC(C)(C)O3)c(OC)c1,73*,nt,nt,nt,nt,2,25*,45,6,8
CCOc1cccc(/C=N/NC(=S)Nc2ccccc2[N+](=O)[O-])c1O,14,34,-20,-7,-16,5,nt,nt,nt,nt
SMILES,TAAR1 antagonist,OX1R antag-1,OX1R antag-2,GPR7 antag,CHO parental Ca,TAAR1 ag,nonsel antag count,TAAR1 ant conf,Ga16 nonsel ag,TAAR1 ag count
Cc1ccccc1Cn1c(O)c(N=NC(=S)Nc2ccccc2F)c2ccccc21,11,2,-37,-15,-3,-1,nt,nt,nt,nt
COc1ccccc1NC(=O)N1CCN(c2cccc(C(F)(F)F)c2)CC1,8,13,-17,-7,-15,10,nt,nt,nt,nt
CCOc1ccc(/C=C2\SC(=S)N(NS(=O)(=O)c3ccc(C)cc3)C2=O)cc1OC,75*,56,-20,-19,-10,12,29*,51*,7,4
CC(C)(C)OC(=O)NCc1ccc(NC(=O)c2nc[nH]c2C(=O)N[C@@H](Cc2ccccc2)C(=O)OCc2ccccc2)cc1,42,0,-1,nt,20,12,nt,nt,nt,nt
C#CCOCCOCCOCCNc1nc(N2CCN(C(=O)[C@H](CCCN=C(N)N)n3cc(C(N)[C@@H](C)CC)nn3)CC2)nc(N2CCN(C(=O)[C@H](CCCCN)n3cc([C@@H](N)[C@H](C)CC)nn3)CC2)n1 (some centres undefined),109*,0,0,nt,2,12,6,10,9,1
Cc1cccc(OCC(O)Cn2c(N3CCCCC3)nc3c2c(=O)n(C)c(=O)n3C)c1 (centres undefined),64*,12,-12,-8,-15,12,30*,42,8,10
O=C(N/N=C/c1cccc(NC(=O)c2ccc(Cl)cc2)c1)c1cccc(O)c1,73*,8,-22,-6,-17,4,26*,38,6,5
Cc1ccc(/C(C#N)=C\c2ccc(N3CCOCC3)o2)cc1,24,8,-22,5,-11,14,nt,nt,nt,nt
CCN(CC(=O)Nc1c(F)cccc1F)C(=O)CSc1ccc(F)cc1,-3,15,-6,nt,8,0,nt,nt,nt,nt
CCC(=O)N1CCc2cc(S(=O)(=O)N(CC)c3cccc(C)c3)ccc21,17,7,-13,-9,-9,9,nt,nt,nt,nt
CCCCCCn1c(=O)c(-c2ccccc2)c(O)c2ccccc21,-6,14,-23,-11,-18,-2,nt,nt,nt,nt
COC(=O)C1=CN(c2ccc(F)cc2)C=C(C(=O)OC)C1c1cccc(Br)c1,11,nt,nt,-15,nt,0,nt,nt,nt,nt
COc1ccc(-c2cc(C(=O)N/N=C/c3cc(OC)c(OC)cc3OC)c3ccccc3n2)cc1,68*,3,-26,nt,-19,9,28*,36,6,3

# Screening results from PubChem.
